Each block holds one molecule with its values, some of them ahead of it.
Assays:
Rattus norvegicus [1] = test: The compound was evaluated for the ED50 for inhibition of A II pressor response in rat for intravenous administration
Rattus norvegicus [2] = test: The duration of action for the % peak inhibition of angiotensin II pressor response for dose of 0.1 mg/kg intravenous administration in conscious rats.; assay type: functional
In short: (§1)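 Conscious normotensive rats received antagonists as potassium salts, iv or po. Pressor responses to exogenous AII were measured repeatedly after dosing and reported as % peak inhibition (mean ± SE) and duration of action in h. Methoxamine pressor response served as a specificity check.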

Rattus norvegicus [3] = test: The compound was evaluated for the % peak inhibition of angiotensin II pressor response for dose of 0.1 mg/kg intravenous administration in conscious rats.; assay type: functional
In short: as §1

Rattus norvegicus [4] = test: The compound was evaluated for the ED50 for inhibition of A II pressor response in rat for peroral administration.
Rattus norvegicus [5] = test: The duration of action for the % peak inhibition of angiotensin II pressor response for dose of 0.1 mg/kg perol administration in conscious rats.; assay type: functional
In short: as §1

[6] = biological target: T1, Type-2 angiotensin II receptor (Rattus norvegicus, UniProt P35351); test: In vitro binding affinity for angiotensin II AT2 receptor in rat midbrain
T1 sequence (P35351 whole entry): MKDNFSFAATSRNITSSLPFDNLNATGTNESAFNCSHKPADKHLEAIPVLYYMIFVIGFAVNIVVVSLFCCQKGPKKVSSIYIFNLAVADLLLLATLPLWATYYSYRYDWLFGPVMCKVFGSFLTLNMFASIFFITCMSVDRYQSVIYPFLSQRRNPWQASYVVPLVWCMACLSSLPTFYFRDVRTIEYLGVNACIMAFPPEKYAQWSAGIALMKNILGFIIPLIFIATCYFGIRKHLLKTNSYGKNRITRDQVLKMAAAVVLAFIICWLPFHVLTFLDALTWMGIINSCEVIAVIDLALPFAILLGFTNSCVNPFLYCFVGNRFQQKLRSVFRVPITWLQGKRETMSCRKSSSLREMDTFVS
In short: (§2)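 Radioligand binding IC50 values. AT1 was measured on rabbit aortic receptor preparations and AT2 on rat midbrain receptor preparations.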

Rattus norvegicus [7] = test: The compound was evaluated for the % peak inhibition of angiotensin II pressor response for dose of 0.1 mg/kg perol administration in conscious rats.; assay type: functional
In short: as §1

Rattus norvegicus [8] = test: The compound was evaluated for the % peak inhibition of angiotensin II pressor response for dose of 1.0 mg/kg intravenous administration in conscious rats.; assay type: functional
In short: as §1

[9] = biological target: T2, Type-1 angiotensin II receptor (Oryctolagus cuniculus, UniProt P34976); test: In vitro binding affinity for angiotensin II AT1 receptor in rabbit aorta; assay type: tissue-based
T2 sequence (P34976 whole entry): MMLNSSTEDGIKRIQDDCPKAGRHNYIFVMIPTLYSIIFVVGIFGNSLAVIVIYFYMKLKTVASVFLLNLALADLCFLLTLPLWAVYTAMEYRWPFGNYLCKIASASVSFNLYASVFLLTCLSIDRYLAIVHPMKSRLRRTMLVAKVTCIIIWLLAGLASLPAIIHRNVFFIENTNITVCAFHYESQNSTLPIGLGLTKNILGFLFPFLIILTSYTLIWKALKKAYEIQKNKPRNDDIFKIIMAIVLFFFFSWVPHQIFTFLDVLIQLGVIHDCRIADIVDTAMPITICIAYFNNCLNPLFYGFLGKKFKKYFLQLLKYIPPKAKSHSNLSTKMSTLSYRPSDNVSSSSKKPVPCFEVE
In short: as §2

Rattus norvegicus [10] = test: The duration of action for the % peak inhibition of angiotensin II pressor response for dose of 1.0 mg/kg intravenous administration in conscious rats.; assay type: functional
In short: as §1

Rattus norvegicus [11] = test: The duration of action for the % peak inhibition of angiotensin II pressor response for dose of 0.3 mg/kg peroral administration in conscious rats.; assay type: functional; conditions: route oral
In short: as §1

Rattus norvegicus [12] = test: The compound was evaluated for the % peak inhibition of angiotensin II pressor response for dose of 0.3 mg/kg peroral administration in conscious rats.; assay type: functional; conditions: route oral
In short: as §1

Rattus norvegicus [13] = test: The compound was evaluated for the % peak inhibition of angiotensin II pressor response for dose of 1.0 mg/kg peroral administration in conscious rats.; assay type: functional; conditions: route oral
In short: as §1

Rattus norvegicus [14] = test: The duration of action for the % peak inhibition of angiotensin II pressor response for dose of 1.0 mg/kg peroral administration in conscious rats.; assay type: functional; conditions: route oral
In short: as §1

Macaca mulatta [15] = test: The duration of action for the % peak inhibition of A II pressor response for dose of 0.1 mg/kg peroral administration in rhesus monkeys.; conditions: route oral
Rattus norvegicus [16] = test: The compound was evaluated for the ED50 for inhibition of A II pressor response in rats for intravenous administration
Macaca mulatta [17] = test: The compound was evaluated for the ED50 for inhibition of A II pressor response in rhesus monkeys for peroral administration.
[18] = Ratio of the of A II pressor responses in rat, p.o./i.v.; assay type: functional
In short: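 Conscious normotensive rats; potassium salt given iv or orally; inhibition of the pressor response to exogenous iv AII followed over time. Ratio is oral ED50 divided by iv ED50.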

[19] = Ratio of the of A II pressor responses in dog, p.o./i.v.; assay type: functional
In short: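 Conscious normotensive mongrel dogs with an arterial catheter for continuous mean arterial pressure and vein catheters for dosing. Patency checked with norepinephrine 1.6 μg/kg iv. AII 0.1 μg/kg iv boluses given at –45, –30 and –15 min. Antagonist given iv or by oral gavage at 0 min, then AII rechallenged repeatedly to 6 h (24 h if needed). Ratio is oral ED50 divided by iv ED50.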

Macaca mulatta [20] = test: The compound was evaluated for the ED50 for inhibition of A II pressor response in rhesus monkeys for intravenous administration
[21] = biological target: T3, Angiotensin II receptor (Rattus norvegicus) (UniProt P29089+P25095+P35351)
Rattus norvegicus [22] = test: The duration of action for the % peak inhibition of angiotensin II pressor response for dose of 0.03 mg/kg intravenous administration in conscious rats.
Rattus norvegicus [23] = test: The compound was evaluated for the % peak inhibition of angiotensin II pressor response for dose of 0.1 mg/kg peroral administration in conscious rats.; assay type: functional; conditions: route oral
In short: as §1

[24] = Ratio of the of A II pressor responses in rhesus monkey, p.o./i.v.; assay type: functional
In short: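 Sodium/volume-depleted rhesus monkeys dosed iv or orally; inhibition of the AII pressor response tracked over time. Ratio is oral ED50 divided by iv ED50.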

Canis familiaris [25] = test: The compound was evaluated for the ED50 for inhibition of A II pressor response in dogs for peroral administration.
[26] = biological target: T3, Angiotensin II receptor (Rattus norvegicus); remark: listed apart in the source
[27] = biological target: T3, Angiotensin II receptor (Rattus norvegicus); remark: listed apart in the source
Canis familiaris [28] = test: The compound was evaluated for the ED50 for inhibition of A II pressor response in dogs for intravenous administration

T3 sequence (P25095 whole entry, looked up, one chain of several): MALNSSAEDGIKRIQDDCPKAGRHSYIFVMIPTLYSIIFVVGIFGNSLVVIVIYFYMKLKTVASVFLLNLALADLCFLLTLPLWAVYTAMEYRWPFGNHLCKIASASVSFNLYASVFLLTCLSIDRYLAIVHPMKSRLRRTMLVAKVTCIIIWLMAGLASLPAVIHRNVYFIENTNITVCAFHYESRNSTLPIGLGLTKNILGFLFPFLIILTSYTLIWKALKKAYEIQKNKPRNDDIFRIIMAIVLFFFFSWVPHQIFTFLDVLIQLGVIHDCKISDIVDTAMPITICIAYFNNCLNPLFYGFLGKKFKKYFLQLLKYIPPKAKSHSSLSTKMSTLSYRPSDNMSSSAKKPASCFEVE
T3 sequence (P29089 whole entry, looked up, one chain of several): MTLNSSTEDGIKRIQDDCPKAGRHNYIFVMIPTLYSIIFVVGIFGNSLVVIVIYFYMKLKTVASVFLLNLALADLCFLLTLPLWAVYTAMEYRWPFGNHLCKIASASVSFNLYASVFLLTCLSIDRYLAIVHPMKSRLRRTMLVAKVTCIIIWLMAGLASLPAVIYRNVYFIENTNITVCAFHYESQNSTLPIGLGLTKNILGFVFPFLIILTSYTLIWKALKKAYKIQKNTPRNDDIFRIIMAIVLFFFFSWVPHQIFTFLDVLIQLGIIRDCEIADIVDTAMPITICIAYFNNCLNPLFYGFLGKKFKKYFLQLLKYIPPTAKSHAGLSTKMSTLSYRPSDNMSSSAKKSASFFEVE

IC50 [6]: 50000 nM
Structure (SMILES): CCc1nc2c(C)cc(C)nc2n1Cc1ccc(-c2ccccc2-c2nn[nH]n2)cc1 [L-158809]
ED50 (Rattus norvegicus [1]): 0.029 mg/kg
Duration (Rattus norvegicus [2]): >6 h
inhibition in vivo at 0.1 mg/kg (Rattus norvegicus [3]): 85%
ED50 (Rattus norvegicus [4]): 0.023 mg/kg
Duration (Rattus norvegicus [5]): >6 h
inhibition in vivo at 0.1 mg/kg (Rattus norvegicus [7]): 75%

IC50 [9]: 2.2 nM
IC50 [6]: > 10000 nM
Structure (SMILES): CCc1nc2c(C)cc(C)nc2n1Cc1ccc(-c2ccccc2S(=O)(=O)NC(C)=O)cc1
inhibition in vivo at 1 mg/kg (Rattus norvegicus [8]): 100%
Duration (Rattus norvegicus [10]): 3.5 h

IC50 [6]: 50000 nM
Structure (SMILES): CCCCc1nc(Cl)c(C(=O)O)n1Cc1ccc(-c2ccccc2-c2nn[nH]n2)cc1 [CARBOXYLIC ACID METABOLITE]

IC50 [9]: 0.21 nM
IC50 [6]: 1800 nM
Structure (SMILES): CCc1nc2c(C)cc(C)nc2n1Cc1ccc(-c2ccccc2S(=O)(=O)NC(=O)C(C)C)cc1
Duration (Rattus norvegicus [2]): 5 h
inhibition in vivo at 0.1 mg/kg (Rattus norvegicus [3]): 100%

The next lines start with the molecule.

Structure (SMILES): CCCCc1nc(Cl)c(CO)n1Cc1ccc(-c2ccccc2-c2nnn[nH]2)cc1 [LOSARTAN]
ED50 (Rattus norvegicus [1]): 0.28 mg/kg
ED50 (Rattus norvegicus [4]): 0.66 mg/kg

Structure (SMILES): CCc1nc2c(C)cc(C)nc2n1Cc1ccc(-c2ccccc2S(=O)(=O)NC(=O)C2CC2)cc1
Duration (Rattus norvegicus [11]): >6 h
Duration (Rattus norvegicus [2]): >6 h
inhibition in vivo at 0.3 mg/kg (Rattus norvegicus [12]): 99%
IC50 [9]: 0.68 nM
inhibition in vivo at 0.1 mg/kg (Rattus norvegicus [3]): 95%
IC50 [6]: 2400 nM

Structure (SMILES): CCCC(=O)NS(=O)(=O)c1ccccc1-c1ccc(Cn2c(CC)nc3c(C)cc(C)nc32)cc1
inhibition in vivo at 1 mg/kg (Rattus norvegicus [8]): 99%
IC50 [9]: 0.27 nM
Duration (Rattus norvegicus [10]): >6 h
IC50 [6]: 3600 nM

Structure (SMILES): CCc1nc2c(C)cc(C)nc2n1Cc1ccc(-c2ccccc2S(=O)(=O)NC(=O)c2ccccc2)cc1
inhibition in vivo at 1 mg/kg (Rattus norvegicus [13]): 99%
Duration (Rattus norvegicus [14]): >6 h
Duration (Macaca mulatta [15]): ~3 h
ED50 (Rattus norvegicus [16]): 0.014 mg/kg
Duration (Rattus norvegicus [2]): 6 h
ED50 (Macaca mulatta [17]): 0.1 mg/kg
Ratio [18]: 5
Ratio [19]: 2
ED50 (Macaca mulatta [20]): 0.036 mg/kg
Duration [21]: 4 h
Duration (Rattus norvegicus [22]): 6 h
IC50 [9]: 0.2 nM
inhibition in vivo at 0.1 mg/kg (Rattus norvegicus [23]): 64%
Ratio [24]: 3
ED50 (Canis familiaris [25]): 0.035 mg/kg
inhibition in vivo at 0.1 mg/kg (Rattus norvegicus [3]): 94%
Duration [26]: > 5 h
Duration [27]: > 5 h
IC50 [6]: 2900 nM
ED50 (Canis familiaris [28]): 0.017 mg/kg

From ChEMBL document CHEMBL1127415 (J Med Chem, 1994)
